Bioassay records: PubChem, several laboratories
Cl transport mod – modulators of human KCC2 chloride dependent transport; Q9H2X9; KCC2 cells, thallium flux FluoZin-2 fluorescence; B-score of Tl+ flux slope (higher = more flux/activation; lower = inhibition) at 10 µM; hit rate 2.2% among 190,000; AID 1456;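 active = thallium flux slope and its plate-corrected score both differing from the plate sample mean at a set confidence after two filtering rounds, in either direction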;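 note: slope of fluorescence scaled to starting intensity during 10 to 20 s after thallium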
WT yeast gro inh – growth inhibition of WT yeast, mitochondrial fusion screen | mitochondrial fusion phenotypic screen, WT strain | inhibition, % at 10 µM | hit rate 2.1% among 190,000 | AID 1362; in the data active = inhibition above about 58%; tested in S. cerevisiae
Ins promoter up – MIN6 insulin promoter up-regulation; MIN6 insulin promoter-GFP reporter, high-content imaging; stronger effect = higher value; z-score at 5 µM; hit rate 0.3% among 190,000; AID 1625;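 active = z-score above 3 at 5 µM with at least 500 cells counted in the well; inconclusive = wells under 500 cells, flagged as cytotoxic or low count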
SKKanGAS inh – inhibitors of SKKanGAS S. pyogenes growth in kanamycin (SK-promoter or general growth effect) | AID 1662 | inhibition, % at 7.5 µM | BacTiter-Glo, 6 h | hit rate 1.3% among 300,000;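 active = mean replicate score, as percent of positive control median, at least 50; inconclusive = mean below 50 but one replicate at or above 50; inactive = mean and every replicate below 50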;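 note: strain carries kanamycin resistance gene driven by streptokinase promoter and grows in 40 µg/ml kanamycin; loss of luminescence reflects streptokinase promoter inhibition or plain growth inhibition; 0% = median of DMSO wells and 100% = positive control at its reference dose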
Autophagy HCS – autophagy modulation, high-content screen | hit rate 0.98% among 190,000 | calls only at 10 µM (by protocol) | MEF GFP-LC3 puncta imaging; test concentration mostly 10 µM;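 active = percentage of spot-positive cells more than 3 SD above its plate mean, without a fluorescence outlier flag or 80% toxicity; inconclusive = no clear call, values can overlap the other calls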;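 note: spot-positive cell cutoff set from DMSO-treated cells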
Rad51 HR inh – Rad51 (human) homologous recombination inhibition; hit rate 0.085% among 200,000; inhibition, % at 10 µM; hRad51 DNA strand exchange, fluorescence dequenching; Q06609;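 active = inhibition above 40% at the single screening dose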;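 note: 0% = DMSO control wells and 100% = blanks with heterologous ssDNA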
Target sequence (Q06609 whole entry, looked up): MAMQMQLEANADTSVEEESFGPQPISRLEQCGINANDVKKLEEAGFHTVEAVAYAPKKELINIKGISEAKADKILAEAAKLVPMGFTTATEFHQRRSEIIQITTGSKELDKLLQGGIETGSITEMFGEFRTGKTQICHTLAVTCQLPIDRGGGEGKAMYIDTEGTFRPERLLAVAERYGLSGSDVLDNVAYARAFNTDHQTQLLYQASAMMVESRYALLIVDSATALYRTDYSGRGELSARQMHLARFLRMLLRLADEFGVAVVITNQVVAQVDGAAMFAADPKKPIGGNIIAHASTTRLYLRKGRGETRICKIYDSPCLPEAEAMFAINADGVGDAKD
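Read-out basis: percent inhibition relative to plate controls and blanks / Assay system: human Rad51 nucleoprotein filaments preassembled on unlabelled ssDNA / Timing: filaments 15 min 37 °C, then compound 30 min / Control set: per-plate controls and blanks / Technique: fluorescence dequenching at 485/520 nm / Compound: 10 µM final, single point / Also added: Fluorescein- and BHQ1-tagged 47-mer duplex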
KCC2 secondary – confirmation of human KCC2 transport modulators | shares compounds with Cl transport mod | hit rate 15% among 3,700 | AID 1713 | normalised thallium flux (F/F0 slope) at 10 µM | HEK293-KCC2, thallium flux, FluoZin2 fluorescence; stronger effect = higher value;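 active = thallium flux slope above the same plate's solvent-only control mean plus 3 SD; inconclusive = the two replicate wells disagree; inactive = no significant difference from solvent-only control wells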
KCC2 bumet counter – bumetanide-insensitive thallium flux in KCC2 cells with ouabain, counter-screen; normalized thallium flux at 10 µM; hit rate 49% among 3,700; AID 1714; shares compounds with Cl transport mod; HEK293-KCC2 + bumetanide/ouabain, thallium flux FluoZin2; stronger effect = higher value;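 active = thallium entry rate above the same plate's blocked-transporter control wells by more than 3 SD; inconclusive = the two repeat wells disagree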;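 note: raw slope of fluorescence over initial fluorescence between 10 and 20 s after thallium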
KCC2 sec2 – confirmation of human KCC2 transport modulators; shares compounds with Cl transport mod; HEK293-KCC2, thallium flux FluoZin2 fluorescence; actives lie on both sides; F/F0 rise rate, 10–20 s post-thallium; normalized thallium flux at 10 µM; hit rate 23% among 3,700; AID 1715;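 active = thallium flux slope more than 3 SD above or below the plate's solvent-only control mean, mostly below; inconclusive = the two repeat wells disagreed; inactive = no significant shift from solvent-only controls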;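 note: raw slope with 0.1% DMSO as baseline and bumetanide as block control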
HEK counter1 – parental HEK flux effect, counter-screen; shares compounds with Cl transport mod; HEK293 parental cells, thallium flux FluoZin2, ouabain; baseline-ratio fluorescence slope, 10–20 s after thallium; thallium flux rate (normalised fluorescence) at 10 µM; hit rate 46% among 3,700; AID 1716;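 active = thallium flux rate significantly above the same plate's solvent-only control wells, beyond their mean plus 3 SD; inconclusive = the two replicate wells gave conflicting results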
KCC2 ouabain – confirmation of human KCC2 modulators with ouabain | shares compounds with Cl transport mod | HEK293-KCC2, thallium flux FluoZin2 fluorescence; bidirectional: low = inhibitor, high = activator | raw Tl+ flux slope (below DMSO = inhibition, above = activation) at 10 µM | hit rate 48% among 3,700 | AID 1717;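 active = thallium flux slope beyond 3 SD from same-plate DMSO control mean in most replicates, usually higher, sometimes lower; inconclusive = repeat tests gave conflicting results; inactive = no significant difference from controls in most replicates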;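 note: slope of initial-normalized fluorescence between seconds 10 and 20 after thallium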
HEK293 Tl flux2 – counter-screen for KCC2 modulators: effect in parental HEK293 cells | shares compounds with Cl transport mod | thallium flux FluoZin-2 fluorescence slope | thallium flux slope at 10 µM | hit rate 33% among 3,700 | AID 1718;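 active = thallium flux slope above the same plate's solvent-control mean plus 3 SD in both duplicate wells; inconclusive = duplicate wells that disagreed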;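 note: run without ouabain in cells lacking the KCC2 cotransporter; slope of fluorescence scaled to its starting value between 10 and 20 s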
* hit, by the source's call; i = inactive; ? = inconclusive; · = no result shown. Only some compounds are listed: those with a hit (about 4.2% of all), similar ones and a draw of the others.

SMILES	Cl transport mod	WT yeast gro inh	Ins promoter up	SKKanGAS inh	Autophagy HCS	Rad51 HR inh	KCC2 secondary	KCC2 bumet counter	KCC2 sec2	HEK counter1	KCC2 ouabain	HEK293 Tl flux2
Cc1nonc1C1CCCN1C(=O)c1cc(COc2ccc(F)cc2Cl)on1 (centres undefined)	·	2.7	·	1.7	i	-2.2	0.0157	0.00398	0.0241*	?	0.0127	0.00992
CC(C)n1nc(C(=O)Nc2nc3ccccc3[nH]2)c2ccccc2c1=O	-3.97*	21.2	-0.54	14.4	i	-9.2	0.0146	0.00369	0.0246*	?	0.0135	0.00882
CCOC(=O)CC1Sc2ccccc2NC1=S (centres undefined)	6.93*	·	·	-12.3	·	-9.8	0.0109	0.0239*	0.0362	?	0.0306*	?
CC1=CN2C(=N)/C(=C/c3ccc(C)o3)C(=O)N=C2S1	8.85*	-8.8	-0.53	-7.9	i	-4.1	0.0103	0.0275*	0.0324	0.0127*	0.0228	?
CCOc1ccc(/C=N/NC(=O)c2nnn(-c3nonc3N)c2-c2ccc(OCC)cc2)cc1	1.09	2.0	0.25	10.7	i	·	·	·	·	·	·	·
CC(C)(C)c1cc(-c2n[nH]c(=S)n2-c2ccccc2F)n[nH]1	38.7*	·	0.02	5.7	·	·	0.00717	0.0469*	0.045*	0.0331*	0.0425*	0.0305*
COc1ccc(-n2cc(CN3CCCC3)c(-c3cccc(F)c3)n2)cc1	-0.0113	25.0	-0.93	0.3	i	-18.3	·	·	·	·	·	·
O=C1CCN(S(=O)(=O)c2ccccc2)N1	-5.61*	5.0	0.02	1.4	i	·	0.00897	0.00678	0.029	0.00745	0.0662	0.00976
CCCCc1ccc(N2C(=NC(=O)C3CCCO3)SC3CS(=O)(=O)CC32)cc1 (centres undefined)	·	·	·	-2.3	·	·	·	·	·	·	·	·
Nc1ccc(C(=O)OCC(=O)N2CCc3ccccc3C2)cc1[N+](=O)[O-]	-5.94*	1.4	0.4	-13.6	i	1.9	0.00566	0.0058	0.0273*	?	0.012*	0.0103
COc1cc(C(=O)OCC(=O)c2cc(C)n(CC3CCCO3)c2C)ccc1OCC(=O)N1CCOCC1 (centres undefined)	·	·	·	-12.4	·	·	·	·	·	·	·	·
CN(C(=S)NC(=O)c1ccc(Br)o1)c1ccccc1	7.71*	-15.7	-0.09	4.1	i	·	0.00648	0.0204*	0.0398*	0.0201*	0.0306*	0.0228*
Cc1cc(C)cc(NC(=O)c2oc3ccccc3c2COc2ccccc2)c1	-4.75*	7.0	-0.49	10.9	i	-3.8	0.00845	0.00608	0.0312	0.00788	0.0184	0.0109
Nc1ccc(C(=O)OCC(=O)N2CCN(C(=O)c3ccco3)CC2)cc1[N+](=O)[O-]	0.02	-4.0	0.4	-7.9	i	3.0	·	·	·	·	·	·
O=C(COc1coc(CN2CCN(c3cccc(Cl)c3)CC2)cc1=O)NC1CCCC1	·	·	·	-9.4	·	·	·	·	·	·	·	·
COc1ccc2[nH]c(=O)c(C(c3nnnn3CC3CCCO3)N3CCc4ccccc4C3)cc2c1 (centres undefined)	-5.12*	9.7	-0.17	3.8	i	4.6	0.00956	0.00698	0.029	0.00706	0.0296	0.0099
O=C(CCc1ccc(O)c(O)c1)NNC(=S)Nc1ccc(Br)cc1Cl	0.104	5.6	-1.12	3.1	i	-4.2	·	·	·	·	·	·
CCOc1cc(C2NN=C(c3ccccc3)S2)ccc1OCc1ccccc1Cl (centres undefined)	6.02*	0.8	-0.08	-0.1	i	0.6	0.00851	0.00453	0.0307	0.00766	0.0187	0.0102
COC(=O)c1c(NC(=S)Nc2ccccc2Cl)sc(C)c1C	6.32*	25.8	0.1	-3.2	i	-2.1	0.0133*	0.0224*	0.0296	0.0143*	?	0.0123*
CCOC(=O)N1CCN(C(=O)c2ccc3c(=O)n(Cc4ccccc4)c(=S)[nH]c3c2)CC1	4.61*	-6.2	·	6.2	i	2.0	0.00922	0.0258*	0.0294	0.012*	0.028*	0.0112*
CCN(CC)CCn1c(=S)[nH]c2ccc(Br)cc2c1=O	17.4*	8.7	0.34	0.5	i	-5.1	0.0174	0.0171*	0.0312	0.0112*	0.0196	?
Cc1oc(-c2nc3ccccc3n2C)cc1C(=O)c1ccccc1	-2.94*	47.9	·	16.3	i	6.5	0.0063	0.00509	0.0316	0.00363	0.0144*	0.0113
CCOC(=O)N1CCN(C(=O)c2cc(COc3ccc4ncccc4c3)on2)CC1	-0.711	-1.6	-1.33	-6.6	i	-5.7	·	·	·	·	·	·
c1ccc(N2CCN(c3ccccc3)C2c2cccs2)cc1	-5.46*	1.8	·	11.9	i	-26.2	0.0091	0.00517	0.029	0.00756	0.0219	0.0106
Cc1n[nH]c(=S)n1/N=C/c1cccc(OCc2ccccc2)c1	16.2*	48.8	-0.21	-7.1	i	-0.7	0.0174	0.0268*	0.0335	0.014*	0.0225*	0.0163*
SMILES	Cl transport mod	WT yeast gro inh	Ins promoter up	SKKanGAS inh	Autophagy HCS	Rad51 HR inh	KCC2 secondary	KCC2 bumet counter	KCC2 sec2	HEK counter1	KCC2 ouabain	HEK293 Tl flux2
Cn1c(CNC(=O)CNC(=O)Cc2ccc(F)cc2)cc(=O)n(C)c1=O	·	·	·	2.8	·	·	·	·	·	·	·	·
Cc1ccc2cccc(NC(=S)NC(=O)c3c(Br)cnn3C)c2n1	5.72*	21.6	·	-7.1	i	4.2	0.00669	0.0151*	0.0268	0.0145*	0.0287*	0.0122*
CCCc1nnc(NC(=O)C2CCN(C(=O)C3CC(=O)N(c4ccc(C)cc4)C3)CC2)s1 (centres undefined)	·	·	·	-9.3	·	·	·	·	·	·	·	·
C=CCNc1cnn(-c2ccc(C)cc2)c(=O)c1Sc1ccc(C)cc1	0.141	17.9	-1.23	3.6	i	-4.3	·	·	·	·	·	·
Cc1cccc(NC(=O)CN2C(=O)S/C(=C\c3ccc(O)c([N+](=O)[O-])c3)C2=O)c1	-1.52	33.1	0.09	17.9	i	6.9	·	·	·	·	·	·
O=C1CC(/C=C/c2ccncc2)=Nc2ccccc2N1	0.267	-9.9	0.67	0.0	i	-1.6	·	·	·	·	·	·
CCN(CC)C(=O)c1ccc(S(=O)(=O)c2ccccc2)cc1	·	·	·	2.1	·	·	·	·	·	·	·	·
